# Laboratory results taken from ChEMBL document CHEMBL5058577, “EUbOPEN Chemogenomics Library 2 (Multiplex)” (2022).
# Test system: Fibroblast
# Experiment: Multiplex assay against human fibroblast
# Type: toxicity, cell-based
# Outline: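 On a CQ1 microscope at 37°C and 5% CO2, live cells were imaged after compound addition. They had been stained at seeding with Hoechst33342, BioTracker Green Microtubule Cytoskeleton Dye, MitoTracker Red and Annexin V Alexa Fluor 680. CellPathfinder machine-learning gating assigned cells to Hoechst high-intensity objects or normal cells, normal cells to healthy, pyknosed or fragmented nuclei, and pyknosed cells to mitotic or apoptotic. Tubulin, mitochondrial-mass and membrane-permeability phenotypes are per cents of healthy-nucleus cells.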
# [1] = 12 h, 1 µM, compound concentration 1 uM, replicate 1
# [2] = 12 h, 1 µM, compound concentration 1 uM, replicate 2
# [3] = 12 h, 10 µM, compound concentration 10 uM, replicate 1
# [4] = 12 h, 10 µM, compound concentration 10 uM, replicate 2
# [5] = 24 h, 1 µM, compound concentration 1 uM, replicate 1
# [6] = 24 h, 1 µM, compound concentration 1 uM, replicate 2
# [7] = 24 h, 10 µM, compound concentration 10 uM, replicate 1
# [8] = 24 h, 10 µM, compound concentration 10 uM, replicate 2
# [9] = 48 h, 1 µM, compound concentration 1 uM, replicate 1
# [10] = 48 h, 1 µM, compound concentration 1 uM, replicate 2
# [11] = 48 h, 10 µM, compound concentration 10 uM, replicate 1
# [12] = 48 h, 10 µM, compound concentration 10 uM, replicate 2
smiles,measurement,setting,value
CN1CCN2c3ncccc3Cc3ccccc3C2C1 (stereo not given) [MIRTAZAPINE],Population Apoptotic (%),[1],44%
same,Population Fragmented Nuclei (%),[1],10%
same,Population Healthy Nuclei (%),[1],77%
same,Population Hoechst High Intensity Objects (%),[1],3%
same,Population Membrane Permeable-Phenotype (%),[1],0%
same,Population Mitochondria Different-Phenotype (%),[1],6%
same,Population Mitotic Cells (%),[1],56%
same,Population Normal (%),[1],96%
same,Population Pyknosed Nuclei (%),[1],12%
same,Population Tubulin-Different-Phenotype (%),[1],24%
same,Total Cell Count,[1],213
same,Population Apoptotic (%),[2],33%
same,Population Fragmented Nuclei (%),[2],24%
same,Population Healthy Nuclei (%),[2],47%
same,Population Membrane Permeable-Phenotype (%),[2],4%
same,Population Mitochondria Different-Phenotype (%),[2],5%
same,Population Mitotic Cells (%),[2],66%
same,Population Pyknosed Nuclei (%),[2],27%
same,Population Tubulin-Different-Phenotype (%),[2],45%
same,Total Cell Count,[2],156
same,Population Apoptotic (%),[3],44%
same,Population Fragmented Nuclei (%),[3],19%
same,Population Healthy Nuclei (%),[3],69%
same,Population Hoechst High Intensity Objects (%),[3],1%
same,Population Membrane Permeable-Phenotype (%),[3],0%
same,Population Mitochondria Different-Phenotype (%),[3],8%
same,Population Mitotic Cells (%),[3],55%
same,Population Normal (%),[3],98%
same,Population Pyknosed Nuclei (%),[3],10%
same,Population Tubulin-Different-Phenotype (%),[3],30%
same,Total Cell Count,[3],168
same,Population Apoptotic (%),[4],28%
same,Population Fragmented Nuclei (%),[4],27%
same,Population Healthy Nuclei (%),[4],40%
same,Population Hoechst High Intensity Objects (%),[4],6%
same,Population Membrane Permeable-Phenotype (%),[4],16%
same,Population Mitochondria Different-Phenotype (%),[4],7%
same,Population Mitotic Cells (%),[4],71%
same,Population Normal (%),[4],93%
same,Population Pyknosed Nuclei (%),[4],32%
same,Population Tubulin-Different-Phenotype (%),[4],60%
same,Total Cell Count,[4],140
same,Population Apoptotic (%),[5],47%
same,Population Fragmented Nuclei (%),[5],7%
same,Population Healthy Nuclei (%),[5],82%
same,Population Hoechst High Intensity Objects (%),[5],5%
same,Population Membrane Permeable-Phenotype (%),[5],0%
same,Population Mitochondria Different-Phenotype (%),[5],5%
same,Population Mitotic Cells (%),[5],52%
same,Population Normal (%),[5],94%
same,Population Pyknosed Nuclei (%),[5],10%
same,Population Tubulin-Different-Phenotype (%),[5],31%
same,Total Cell Count,[5],201
same,Population Apoptotic (%),[6],48%
same,Population Fragmented Nuclei (%),[6],26%
same,Population Healthy Nuclei (%),[6],50%
same,Population Hoechst High Intensity Objects (%),[6],0%
same,Population Membrane Permeable-Phenotype (%),[6],10%
same,Population Mitochondria Different-Phenotype (%),[6],10%
same,Population Mitotic Cells (%),[6],51%
same,Population Normal (%),[6],99%
same,Population Pyknosed Nuclei (%),[6],23%
same,Population Tubulin-Different-Phenotype (%),[6],36%
same,Total Cell Count,[6],153
same,Population Apoptotic (%),[7],50%
same,Population Fragmented Nuclei (%),[7],19%
same,Population Healthy Nuclei (%),[7],72%
same,Population Hoechst High Intensity Objects (%),[7],4%
same,Population Membrane Permeable-Phenotype (%),[7],0%
same,Population Mitochondria Different-Phenotype (%),[7],9%
same,Population Mitotic Cells (%),[7],50%
same,Population Normal (%),[7],95%
same,Population Pyknosed Nuclei (%),[7],7%
same,Population Tubulin-Different-Phenotype (%),[7],30%
same,Total Cell Count,[7],186
same,Population Apoptotic (%),[8],46%
same,Population Fragmented Nuclei (%),[8],29%
same,Population Healthy Nuclei (%),[8],46%
same,Population Hoechst High Intensity Objects (%),[8],5%
same,Population Membrane Permeable-Phenotype (%),[8],15%
same,Population Mitochondria Different-Phenotype (%),[8],1%
same,Population Mitotic Cells (%),[8],53%
same,Population Normal (%),[8],94%
same,Population Pyknosed Nuclei (%),[8],23%
same,Population Tubulin-Different-Phenotype (%),[8],68%
same,Total Cell Count,[8],136
same,Population Apoptotic (%),[9],60%
same,Population Fragmented Nuclei (%),[9],15%
same,Population Healthy Nuclei (%),[9],73%
same,Population Hoechst High Intensity Objects (%),[9],7%
same,Population Membrane Permeable-Phenotype (%),[9],0%
same,Population Mitochondria Different-Phenotype (%),[9],4%
same,Population Mitotic Cells (%),[9],39%
same,Population Normal (%),[9],92%
same,Population Pyknosed Nuclei (%),[9],11%
same,Population Tubulin-Different-Phenotype (%),[9],31%
same,Total Cell Count,[9],213
same,Population Apoptotic (%),[10],50%
same,Population Fragmented Nuclei (%),[10],36%
same,Population Healthy Nuclei (%),[10],45%
same,Population Hoechst High Intensity Objects (%),[10],2%
same,Population Membrane Permeable-Phenotype (%),[10],11%
same,Population Mitochondria Different-Phenotype (%),[10],12%
same,Population Mitotic Cells (%),[10],50%
same,Population Normal (%),[10],97%
same,Population Pyknosed Nuclei (%),[10],17%
same,Population Tubulin-Different-Phenotype (%),[10],56%
same,Total Cell Count,[10],161
same,Population Apoptotic (%),[11],66%
same,Population Fragmented Nuclei (%),[11],17%
same,Population Healthy Nuclei (%),[11],73%
same,Population Hoechst High Intensity Objects (%),[11],5%
same,Population Membrane Permeable-Phenotype (%),[11],0%
same,Population Mitochondria Different-Phenotype (%),[11],9%
same,Population Mitotic Cells (%),[11],33%
same,Population Normal (%),[11],94%
same,Population Pyknosed Nuclei (%),[11],9%
same,Population Tubulin-Different-Phenotype (%),[11],36%
same,Total Cell Count,[11],176
same,Population Apoptotic (%),[12],33%
same,Population Fragmented Nuclei (%),[12],46%
same,Population Healthy Nuclei (%),[12],41%
same,Population Hoechst High Intensity Objects (%),[12],2%
same,Population Membrane Permeable-Phenotype (%),[12],8%
same,Population Mitochondria Different-Phenotype (%),[12],2%
same,Population Mitotic Cells (%),[12],66%
same,Population Normal (%),[12],97%
same,Population Pyknosed Nuclei (%),[12],12%
same,Population Tubulin-Different-Phenotype (%),[12],60%
same,Total Cell Count,[12],120
CCNC1(C(N)=O)CCN(c2ncnc3c2nc(-c2ccccc2Cl)n3-c2ccc(Cl)cc2)CC1 [OTENABANT],Population Apoptotic (%),[1],26%
same,Population Fragmented Nuclei (%),[1],19%
same,Population Healthy Nuclei (%),[1],63%
same,Population Hoechst High Intensity Objects (%),[1],6%
same,Population Membrane Permeable-Phenotype (%),[1],1%
same,Population Mitochondria Different-Phenotype (%),[1],7%
same,Population Mitotic Cells (%),[1],73%
same,Population Normal (%),[1],93%
same,Population Pyknosed Nuclei (%),[1],17%
same,Population Tubulin-Different-Phenotype (%),[1],44%
same,Total Cell Count,[1],161
same,Population Apoptotic (%),[2],37%
same,Population Fragmented Nuclei (%),[2],25%
same,Population Healthy Nuclei (%),[2],48%
same,Population Hoechst High Intensity Objects (%),[2],2%
same,Population Membrane Permeable-Phenotype (%),[2],6%
same,Population Mitochondria Different-Phenotype (%),[2],10%
same,Population Mitotic Cells (%),[2],62%
same,Population Normal (%),[2],97%
same,Population Pyknosed Nuclei (%),[2],26%
same,Population Tubulin-Different-Phenotype (%),[2],50%
same,Total Cell Count,[2],156
same,Population Apoptotic (%),[3],57%
same,Population Fragmented Nuclei (%),[3],22%
same,Population Healthy Nuclei (%),[3],64%
same,Population Hoechst High Intensity Objects (%),[3],4%
same,Population Membrane Permeable-Phenotype (%),[3],0%
same,Population Mitochondria Different-Phenotype (%),[3],16%
same,Population Mitotic Cells (%),[3],42%
same,Population Normal (%),[3],95%
same,Population Pyknosed Nuclei (%),[3],12%
same,Population Tubulin-Different-Phenotype (%),[3],90%
same,Total Cell Count,[3],170
same,Population Apoptotic (%),[4],40%
same,Population Fragmented Nuclei (%),[4],30%
same,Population Healthy Nuclei (%),[4],48%
same,Population Hoechst High Intensity Objects (%),[4],3%
same,Population Membrane Permeable-Phenotype (%),[4],12%
same,Population Mitochondria Different-Phenotype (%),[4],18%
same,Population Mitotic Cells (%),[4],59%
same,Population Normal (%),[4],96%
same,Population Pyknosed Nuclei (%),[4],21%
same,Population Tubulin-Different-Phenotype (%),[4],87%
same,Total Cell Count,[4],216
same,Population Apoptotic (%),[5],26%
same,Population Fragmented Nuclei (%),[5],17%
same,Population Healthy Nuclei (%),[5],66%
same,Population Hoechst High Intensity Objects (%),[5],4%
same,Population Membrane Permeable-Phenotype (%),[5],0%
same,Population Mitochondria Different-Phenotype (%),[5],8%
same,Population Mitotic Cells (%),[5],73%
same,Population Normal (%),[5],95%
same,Population Pyknosed Nuclei (%),[5],15%
same,Population Tubulin-Different-Phenotype (%),[5],44%
same,Total Cell Count,[5],154
same,Population Apoptotic (%),[6],34%
same,Population Fragmented Nuclei (%),[6],27%
same,Population Healthy Nuclei (%),[6],43%
same,Population Hoechst High Intensity Objects (%),[6],5%
same,Population Membrane Permeable-Phenotype (%),[6],9%
same,Population Mitochondria Different-Phenotype (%),[6],14%
same,Population Mitotic Cells (%),[6],65%
same,Population Normal (%),[6],94%
same,Population Pyknosed Nuclei (%),[6],29%
same,Population Tubulin-Different-Phenotype (%),[6],57%
same,Total Cell Count,[6],155
same,Population Apoptotic (%),[7],54%
same,Population Fragmented Nuclei (%),[7],22%
same,Population Healthy Nuclei (%),[7],64%
same,Population Hoechst High Intensity Objects (%),[7],2%
same,Population Membrane Permeable-Phenotype (%),[7],0%
same,Population Mitochondria Different-Phenotype (%),[7],37%
same,Population Mitotic Cells (%),[7],45%
same,Population Normal (%),[7],97%
same,Population Pyknosed Nuclei (%),[7],12%
same,Population Tubulin-Different-Phenotype (%),[7],96%
same,Total Cell Count,[7],174
same,Population Fragmented Nuclei (%),[8],37%
same,Population Healthy Nuclei (%),[8],48%
same,Population Hoechst High Intensity Objects (%),[8],5%
same,Population Membrane Permeable-Phenotype (%),[8],7%
same,Population Mitochondria Different-Phenotype (%),[8],30%
same,Population Normal (%),[8],94%
same,Population Pyknosed Nuclei (%),[8],13%
same,Population Tubulin-Different-Phenotype (%),[8],88%
same,Total Cell Count,[8],235
same,Population Apoptotic (%),[9],68%
same,Population Fragmented Nuclei (%),[9],18%
same,Population Healthy Nuclei (%),[9],69%
same,Population Hoechst High Intensity Objects (%),[9],8%
same,Population Membrane Permeable-Phenotype (%),[9],0%
same,Population Mitochondria Different-Phenotype (%),[9],3%
same,Population Mitotic Cells (%),[9],31%
same,Population Normal (%),[9],91%
same,Population Pyknosed Nuclei (%),[9],12%
same,Population Tubulin-Different-Phenotype (%),[9],41%
same,Total Cell Count,[9],167
same,Population Apoptotic (%),[10],59%
same,Population Fragmented Nuclei (%),[10],33%
same,Population Healthy Nuclei (%),[10],42%
same,Population Hoechst High Intensity Objects (%),[10],5%
same,Population Membrane Permeable-Phenotype (%),[10],13%
same,Population Mitochondria Different-Phenotype (%),[10],18%
same,Population Mitotic Cells (%),[10],40%
same,Population Normal (%),[10],94%
same,Population Pyknosed Nuclei (%),[10],23%
same,Population Tubulin-Different-Phenotype (%),[10],72%
same,Total Cell Count,[10],143
same,Population Apoptotic (%),[11],78%
same,Population Fragmented Nuclei (%),[11],30%
same,Population Healthy Nuclei (%),[11],61%
same,Population Hoechst High Intensity Objects (%),[11],8%
same,Population Membrane Permeable-Phenotype (%),[11],0%
same,Population Mitochondria Different-Phenotype (%),[11],49%
same,Population Mitotic Cells (%),[11],21%
same,Population Normal (%),[11],91%
same,Population Pyknosed Nuclei (%),[11],8%
same,Population Tubulin-Different-Phenotype (%),[11],92%
same,Total Cell Count,[11],187
same,Population Apoptotic (%),[12],61%
same,Population Fragmented Nuclei (%),[12],46%
same,Population Healthy Nuclei (%),[12],47%
same,Population Hoechst High Intensity Objects (%),[12],2%
same,Population Membrane Permeable-Phenotype (%),[12],7%
same,Population Mitochondria Different-Phenotype (%),[12],26%
same,Population Mitotic Cells (%),[12],38%
same,Population Normal (%),[12],97%
same,Population Pyknosed Nuclei (%),[12],6%
same,Population Tubulin-Different-Phenotype (%),[12],89%
same,Total Cell Count,[12],299
